Results gathered from unrelated publications.
Cell line: MCF7
Effect on: cell growth or viability

Compound	assay	setting	measurement	result
CCCCCCCCCCCCNC(=S)NCCCC[C@H](NS(C)(=O)=O)C(=O)N[C@H](C)C(=O)N[C@@H](CCCNC(=N)N)C(=O)N1CCOCC1	MTT	72 h	EC50	64.7 to 93.7 µM
Cc1ccc2nc(-c3ccncc3)[nH]c2c1	MTT	48 h	IC50	54.6 µM
COc1ccc(-c2c(Cc3ccccc3)[nH]c(=NC(=O)c3ccccc3F)n2C)cc1	–	–	EC50	1.4 µM
Cc1ccc2nc(-c3ccc4c(c3)OCO4)[nH]c2c1	MTT	48 h	IC50	> 100 µM
COc1cc(CNC(=O)C[C@H](C)CCC=C(C)C)ccc1OCc1cn(-c2ccc(Cl)cc2)nn1	SRB	10 µM	inhibition	34%
COc1ccc(C(=O)/C=C/c2ccc3c(c2)OCCO3)cc1S(N)(=O)=O	SRB	10 µM	inhibition	77%
CCCCCCCCCCCCNC(=S)NCCCC[C@H](NS(C)(=O)=O)C(=O)N[C@@H](C)C(=O)N[C@@H](CCCNC(=N)N)C(N)=O	MTT	72 h	EC50	63.7 to 84.3 µM
COc1cc(C(CC(N)=O)NCCc2ccc(O)c(O)c2)ccc1O (stereo not shown)	MTT	–	TGI	52 µM
COc1ccc(C(=O)/C=C/c2cccc(Br)c2)cc1S(N)(=O)=O	SRB	10 µM	inhibition	177%
CSc1ccc(-c2nc3ccc(C)cc3n2Cc2ccccc2)cc1	MTT	–	IC50	29 µM
COc1cccc2c1C(=O)c1c(O)c3c(c(O)c1C2=O)C[C@@](O)(C(=O)CO)C[C@@H]3O[C@H]1C[C@H](N)[C@H](O)[C@H](C)O1	MTT	–	TGI	0.21 µM
COc1ccc(C(=O)/C=C/c2cccc(Cl)c2)cc1S(N)(=O)=O	SRB	10 µM	inhibition	167%
c1ccc2[nH]c(-c3ccncc3)nc2c1	MTT	48 h	IC50	> 100 µM
C[C@]12CC[C@@H]3c4ccc(O)cc4CC[C@H]3[C@@H]1CC[C@@H]2O	ATP luminescence	72 h	EC90	53.5 µM
COc1ccc(C(=O)/C=C/c2c(F)cccc2Cl)cc1S(N)(=O)=O	SRB	10 µM	inhibition	105%
Cc1ccc2nc(-c3ccc([N+](=O)[O-])cc3)n(Cc3ccc(Cl)cc3)c2c1	MTT	–	IC50	6.24 µM
COc1cccc2c1C(=O)c1c(O)c3c(c(O)c1C2=O)C[C@@](O)(C(=O)CO)C[C@@H]3O[C@H]1C[C@H](N)[C@H](O)[C@H](C)O1	MTT	48 h	IC50	0.09 µM
C[C@@H](NC(=O)[C@H](CCCCNC(=O)C(F)(F)F)NS(C)(=O)=O)C(=O)N[C@@H](CCCNC(=N)N)C(N)=O	MTT	72 h	EC50	47.6 to 62.8 µM
Cc1ccc2nc(-c3ccc([N+](=O)[O-])cc3)[nH]c2c1	MTT	48 h	IC50	10.5 µM
COc1cc(C(CC(=O)c2ccc(Br)cc2)NCCc2ccc(O)c(O)c2)ccc1O (stereo not shown)	MTT	–	TGI	0.4 µM
COc1ccc(C(=O)/C=C/c2ccc(Cl)c(Cl)c2)cc1S(N)(=O)=O	SRB	10 µM	inhibition	149%
CC(C)c1cnn2c(NCc3ccccc3)cc(NC[C@H]3CCNC[C@@H]3O)nc12	–	0.1 µM, 9 days	inhibition	~50%
COc1ccccc1/C=C/C(=O)c1ccc(OC)c(S(N)(=O)=O)c1	SRB	48 h	GI50	2.7 µM
Cc1ccc2nc(-c3ccco3)[nH]c2c1	MTT	48 h	IC50	> 100 µM
COc1ccc(C(=O)/C=C/c2cc3c(cc2Br)OCO3)cc1S(N)(=O)=O	SRB	10 µM	inhibition	102%
COc1cccc(-c2nc3ccccc3[nH]2)c1	MTT	48 h	IC50	51.4 µM
COc1ccc(C(=O)/C=C/c2ccc3ccccc3c2)cc1S(N)(=O)=O	SRB	10 µM	inhibition	175%
COc1cc(C(CC(=O)c2ccc(Cl)cc2)NCCc2ccc(O)c(O)c2)ccc1O (stereo not shown)	MTT	–	TGI	3.05 µM
